Screens (PubChem)
LANA-H2B inh: blocks KSHV LANA binding to histone H2A/H2B; Q9QR71; cell-free LANA-H2A/H2B peptide, fluorescence polarization; inhibition, % (no concentration beside the values); actives 0.6% (n = 320,000); AID 2629; in the data active = inhibition mostly above about 10%, no sharp cut-off; inactive = mostly below about 6.7%
TAAR1 agonist: human TAAR1 agonism; activation, % at 3 µM; actives 0.99% (n = 360,000); Q96RJ0; CHO RD-HGA16 TAAR1, Fluo-8 calcium fluorescence; vehicle wells 0%, saturating PEA agonist 100%;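 active = activation above the mean activation of all test compounds in the run plus 3 SD, cut at about 38% in these data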
Target sequence (Q96RJ0 whole entry, looked up): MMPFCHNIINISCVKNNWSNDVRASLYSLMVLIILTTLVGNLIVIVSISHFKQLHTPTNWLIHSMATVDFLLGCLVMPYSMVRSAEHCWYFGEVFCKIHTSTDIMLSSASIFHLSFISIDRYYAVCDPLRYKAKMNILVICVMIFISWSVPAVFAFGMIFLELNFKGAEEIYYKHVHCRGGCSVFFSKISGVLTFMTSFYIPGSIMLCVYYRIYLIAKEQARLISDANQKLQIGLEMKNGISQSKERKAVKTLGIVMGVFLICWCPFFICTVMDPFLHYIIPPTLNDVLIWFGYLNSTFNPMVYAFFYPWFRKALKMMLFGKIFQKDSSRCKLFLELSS
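Test system: RD-HGA16 (CHO) cells co-expressing Gα16 and hTAAR1 | Doses: Single dose, 3 µM | Schedule: 17-24 h seeding, 75 min 37 °C dye, 30 min RT | Evaluation: % activation from peak over basal fluorescence ratio, DMSO-to-PEA scaled | Technique: Kinetic Fluo-8 calcium fluorescence | Benchmarks: Low control DMSO, high control PEA (EC100)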
GPR7 antagonist: human neuropeptides B/W receptor 1 antagonism. P48145. GPR7-expressing cells, fluorescence antagonist assay. inhibition, % at 4.4 µM. actives 1.1% (n = 290,000). AID 1861; in the data active = inhibition above about 16%, passing the limit was not always enough;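 also: cells stimulated with the agonist NPW; 0% = agonist with vehicle and 100% = vehicle without agonist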
Target sequence (P48145 whole entry, looked up): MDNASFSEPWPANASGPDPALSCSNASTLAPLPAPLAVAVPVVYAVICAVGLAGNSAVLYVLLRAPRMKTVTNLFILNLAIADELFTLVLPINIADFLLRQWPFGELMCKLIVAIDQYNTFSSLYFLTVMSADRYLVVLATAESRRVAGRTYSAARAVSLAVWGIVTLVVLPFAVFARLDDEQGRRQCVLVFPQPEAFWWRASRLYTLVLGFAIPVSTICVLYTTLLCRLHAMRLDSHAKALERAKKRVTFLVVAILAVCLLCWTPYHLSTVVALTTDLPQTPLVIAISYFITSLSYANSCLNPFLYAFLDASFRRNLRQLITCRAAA
TAAR1 antag: human TAAR1 antagonism; Q96RJ0; CHO RD-HGA16 TAAR1, Fluo-8 calcium fluorescence, antagonist; inhibition, % at 3 µM; actives 1.5% (n = 360,000);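 active = inhibition above a per-plate cutoff, the mean inhibition of test compounds on that plate plus 3 SD, cut at about 49% in these data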;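 also: 0% = DMSO plus EC80 beta-PEA response and 100% = DMSO alone without agonist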
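Test system – hTAAR1-expressing CHO RD-HGA16 cells, Gα16-coupled · Also added – β-PEA at EC80 concentration, post-compound challenge · Compound – 3 µM, single point · Incubation – dye loading 75 min at 37 °C, then 30 min room temperature · Measured by – Fluo-8 intracellular calcium dye fluorescence, real-time kinetic reads · Benchmarks – vehicle and agonist controls · Replicates – singlicate, one well per test compound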
TRPML3 ag: agonists of human TRPML3 channel. activation, % at 3 µM. actives 0.29% (n = 220,000). HEK293 TRPML3-YFP, Fluo-8 calcium fluorescence; 100% = the carbachol control signal. Q8TDD5;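 active = activation above its plate's cutoff, the mean activation of the plate's test wells plus 3 SD, cut at about 12% in these data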;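 also: 0% = DMSO only wells and 100% = carbachol wells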
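Test system: HEK293 cells stably carrying human TRPML3-YFP; Doses: single dose, 3 µM final nominal compound, 0.3% DMSO final; Schedule: dye loading 1 h 37 °C then 30 min ambient, 125 s read; Technique: Fluo-8 calcium fluorescence; Benchmarks: high control carbachol 87 µM, low control DMSO.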
zfTRPN1 agonist: activates the zebrafish TRPN1 channel; HEK293 zebrafish TRPN1-YFP, Fluo-8 calcium fluorescence; 100% = response to 87 µM carbachol; activation, % at 3 µM; actives 0.18% (n = 220,000); AID 1424;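 active = activation above its plate's cutoff, the mean activation of test wells on that plate plus 3 SD, cut at about 19% in these data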;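 also: 0% = DMSO alone and 100% = 87 µM carbachol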
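Control set: carbachol 87 µM as high control, DMSO as low control; system: HEK293 stable line with zebrafish TRPN1-YFP; read-out: % activation versus carbachol response; detection: intracellular calcium fluorescence with Fluo-8; doses: single test compound dose, 3 µM nominal, 0.3% DMSO; schedule: dye 1 h 37 °C plus 30 min RT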
GPR7 antag conf: human GPR7 antagonism, confirmation assay; actives 52% (n = 2,400); inhibition, % at 4.4 µM; shares compounds with GPR7 antagonist; GPR7-expressing cells, calcium fluorescence antagonist mode; in the data active = inhibition above about 24%;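 also: stimulated with the GPR7 agonist NPW; 0% = agonist plus vehicle and 100% = vehicle alone without agonist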
MCHR1 antagonist: MCHR1 (human) antagonism in GPR7 counter-screen. shares compounds with GPR7 antagonist. MCHR1-expressing cells, fluorescence antagonist assay. inhibition, % at 4.4 µM. actives 62% (n = 2,400). AID 2148; in the data active = inhibition above about 22%;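 also: 0% = vehicle with agonist and 100% = vehicle without agonist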
An asterisk follows results filed as active; nt = no result shown. Most compounds without a hit are left out; they make up all but 3.4% or so of the library.

SMILES | LANA-H2B inh | TAAR1 agonist | GPR7 antagonist | TAAR1 antag | TRPML3 ag | zfTRPN1 agonist | GPR7 antag conf | MCHR1 antagonist
COc1ccccc1-c1cc(C(=O)NC2CCN(C)CC2)c2ccc(Cl)c(C)c2n1 | 2 | 4 | 43* | -7 | nt | nt | 69* | 81*
CCc1ccc(OCCCC(=O)NCc2ccco2)cc1 | -4 | -1 | 0 | -17 | -1 | -1 | nt | nt
C#CC(CO)N(CCN(Cc1ccccc1)C(C#C)CO)Cc1ccccc1 (stereo not given) | -5 | 2 | nt | 15 | 0 | -1 | nt | 14
Cc1ccc(N(C)S(=O)(=O)c2ccc(-c3cnc(C4CC4)o3)cc2)cc1 | 4 | 2 | 37* | 15 | nt | nt | 16 | 37*
CC(C)n1nnnc1SCC(=O)NCCc1ccccc1 | 0 | 8 | -4 | 4 | 1 | -1 | nt | nt
Cc1ccccc1NC(=O)Cn1nnc(S(=O)(=O)c2ccc(C(C)(C)C)cc2)c1N | 2 | 29 | 28* | 24 | 4 | 8 | 34* | 10
Cc1cc(Br)cn2c(Cc3cccc(F)c3)c(-c3ccco3)nc12 | nt | 4 | nt | -23 | nt | nt | nt | nt
CC(C)(C)c1ccc(C(=O)Nc2c3c(nn2C(C)(C)C)CS(=O)(=O)C3)cc1 | 2 | 7 | 26* | 6 | nt | nt | 15 | 23*
CC(=O)C1=CCC(c2ccccc2Cl)N(S(=O)(=O)c2ccc(C)cc2)C1 (stereo not given) | nt | -1 | nt | -30 | nt | nt | nt | nt
COc1ccc2oc(C(=O)NC3CCCCC3)c(C)c2c1 | -6 | 3 | 29* | -30 | nt | nt | 20 | 30*
CCc1ccc(OCC(=O)Nc2ccc3c(c2)COC3=O)cc1 | -1 | 4 | 36* | -4 | -2 | -1 | 21 | 37*
O=S(=O)(NC1CCCCCCC1)c1ccc(F)cc1 | 3 | 11 | nt | -19 | nt | nt | nt | nt
COCCN=C1N[C@@H](c2cccc(C(F)(F)F)c2)C(C(=O)OC)=C(C)N1Cc1ccccc1 | 7 | 8 | nt | 12 | nt | nt | nt | 17
CCCCN(C)CC(O)Cn1cc(/C=C/C(=O)c2ccc(C)cc2)c2ccccc21 (stereo not given) | -3 | 17 | 37* | 23 | nt | nt | 37* | 36*
COc1ccc(C(=O)OCC(=O)c2ccc3c(c2)NC(=O)CO3)cc1S(=O)(=O)N1CCOCC1 | 3 | 8 | nt | 27 | nt | nt | nt | nt
COC(=O)CNC(c1ccccc1)c1cc(C)ccc1NC(=O)CNC(=O)OCc1ccccc1 (stereo not given) | 5 | -1 | 39* | 5 | 0 | 0 | 29* | 18
COCCCNC(=O)c1nc2ccccc2c(=O)n1NC(=O)Nc1c(Cl)cccc1Cl | 2 | -2 | -5 | -6 | nt | nt | nt | nt
Clc1ccccc1Nc1ncnc2c1nnn2Cc1ccccc1 | 4 | 6 | 34* | -8 | -1 | -2 | 24 | 4
O=C(NC1CCCCC1)C(c1ccncc1)N(Cc1ccc2c(c1)OCO2)C(=O)c1cnsn1 (stereo not given) | -2 | 9 | 26* | -11 | -1 | 1 | 30* | 9
CC1=CC2C3C(=O)N(c4ccccc4)C(=O)C3C1C(=O)C2(O)C(C)C (stereo not given) | nt | 1 | nt | -22 | nt | nt | nt | nt
O=C1[C@H](c2ccccc2)[C@@H](c2ccncc2)N1c1ccncc1 | nt | 1 | nt | -12 | nt | nt | nt | nt
CSc1nc(N)nc(SCC(=O)Nc2cccc(F)c2)c1C#N | 1 | 13 | 26* | 40 | 1 | 6 | 20 | 64*
CN(CC(=O)NCc1ccc(F)cc1)CC(=O)Nc1ccc(Cl)c(C(F)(F)F)c1 | -3 | 37 | 28* | 15 | nt | nt | 27* | 61*
CC1(C)Cc2ccccc2C(COc2ccccc2)=N1 | 6 | 2 | 26* | -27 | nt | nt | -1 | 0
Cc1ccccc1NS(=O)(=O)c1ccc2c(c1)CCC(=O)N2 | nt | 5 | nt | -17 | nt | nt | nt | nt
SMILES | LANA-H2B inh | TAAR1 agonist | GPR7 antagonist | TAAR1 antag | TRPML3 ag | zfTRPN1 agonist | GPR7 antag conf | MCHR1 antagonist
C[C@@H]1COc2cc(NCCCN3CCOCC3)ccc2S(=O)(=O)N1 | nt | 1 | nt | 5 | nt | nt | nt | nt
COc1ccc(C)cc1N(C(=O)c1ccco1)C(C(=O)NC1CCCC1)c1cc(OC)c(OC)c(OC)c1 (stereo not given) | 2 | 1 | 43* | -14 | nt | nt | 38* | 24*
NC(=O)c1ccc(NC(=O)COC(=O)CC2Sc3ccccc3NC2=O)cc1 (stereo not given) | 2 | 4 | nt | -12 | nt | nt | nt | nt
O=c1cnnc(Nc2cccc(C(F)(F)F)c2)[nH]1 | 0 | 11 | -10 | 9 | 0 | -1 | nt | nt
O=C(CSc1nnc(Cc2ccccc2)n1Cc1ccccc1)NCc1ccco1 | 3 | 15 | 10 | 5 | 1 | 1 | nt | nt
CCOC(=O)C1(CCOc2ccccc2)CCN(Cc2ccc(OC)c(COC)c2)CC1 | 7 | 7 | 36* | 6 | nt | nt | 36* | 52*
OCC1(Cc2ccc(Cl)cc2)CCN(CCCc2ccccc2)CC1 | -3 | 15 | 26* | -3 | 2 | 5 | 37* | 31*
CC(C)c1ccc(NC(=O)CN2C(=O)NC(C)(C3CC3)C2=O)cc1 (stereo not given) | 0 | 13 | nt | 1 | nt | nt | nt | nt
CCC[C@H]1CN(c2ccc(Br)cc2)C(=O)[C@@H]1CC(=O)Nc1ccc(OC)cc1 | nt | -1 | nt | 18 | nt | nt | nt | nt
CC(NC(=O)Nc1ccc2c(c1)OCO2)C1CCCO1 (stereo not given) | 6 | 5 | 99* | 4 | 0 | 1 | -5 | 18
CN1CCN(c2ccccc2NC(=O)COc2ccccc2)CC1 | -2 | 4 | 22* | -1 | 0 | -1 | 15 | 12
CCOc1cccc(-c2c(C(=O)N/N=C/c3ccco3)nnn2-c2nonc2N)c1 | -1 | nt | -5 | nt | nt | nt | nt | nt
c1ccc(OCc2nnc(-c3ccccc3)o2)cc1 | 5 | -2 | 22* | -6 | 1 | -2 | 15 | 25*
O=C(NCCc1ccccc1)c1cccc(N2CCCC2=O)c1 | 3 | nt | -7 | nt | nt | nt | nt | nt
Cc1oc2c(C)c(O)ccc2c(=O)c1-c1cnn(-c2ccccc2)c1 | 3 | 4 | 28* | -3 | 0 | -1 | 19 | 3
O=C(COc1ccc(Cl)cc1)NCCNc1ccc([N+](=O)[O-])cc1 | 4 | 3 | 52* | 13 | nt | nt | 49* | 51*
CCC1(C)Cc2c(sc3nc(SC)nc(NCCN(C)C)c23)CO1 (stereo not given) | -10 | 7 | 26* | 2 | 1 | 1 | 9 | 14
CC(=O)NCCn1c(SCc2cc(F)ccc2F)nc2ccccc2c1=O | -3 | 8 | 33* | 14 | 0 | 0 | -5 | -3
